Measured values from ChEMBL document CHEMBL1130075, “(2-Methyl-5-(methylsulfonyl)benzoyl)guanidine Na+/H+ antiporter inhibitors” (J Med Chem, 1997).

molecular target: Sodium/hydrogen exchanger (Oryctolagus cuniculus, UniProt P23791+P50482+P26432); assay: Inhibition of 5-N-(ethyl isopropyl)-amiloride[EIPA]-sensitive Na+ uptake into acidified rabbit erythrocytes.; assay type: functional
How it was run: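 Rabbit blood (heparinized) red cells, washed, acidified in pH 6.2 KCl buffer with ouabain, 10 min 37 °C; internal pH clamped with 200 μM DIDS and 1 mM acetazolamide, 30 min 37 °C. Uptake 5 min at 37 °C in pH 8.0 buffer with 10 mM NaCl plus ²²Na tracer, 1% DMSO. Triplicates; counts with 10 μM EIPA subtracted; IC50 by nonlinear fit.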

IC50	SMILES
6.8 nM	CCCSc1cc(C)c(C(=O)N=C(N)N)cc1S(C)(=O)=O
160 nM	CS(=O)(=O)c1cc(C(=O)N=C(N)N)ccc1-n1cccn1
140 nM	CS(=O)(=O)c1cc(C(=O)N=C(N)N)ccc1C(F)(F)F
26 nM	CC(C)c1ccc(C(=O)N=C(N)N)cc1S(C)(=O)=O [CARIPORIDE]
8 nM	Cc1cc(-n2cccc2)c(S(C)(=O)=O)cc1C(=O)N=C(N)N [ENIPORIDE]
